Source: BindingDB's records for doi:10.1016/j.bmcl.2006.08.108 (Merck Sharp and Dohme Research Laboratories, 2006)
pIC50: −log10 of the molar value.

Biological target: 5-hydroxytryptamine receptor 2A (Homo sapiens, UniProt P28223)
Assay: Displacement of [3H]ketanserin from human 5HT2A receptor expressed in CHOK1 cells
How it was run: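 Membranes from confluent CHO K1 cells expressing human 5-HT2A were incubated with [3H]ketanserin (76 Ci/mmol) for 15 min at 37 °C with shaking at 180 rpm. Buffer was 50 mM Tris pH 7.7, 0.1% ascorbate, pargyline, MgSO4 and 0.5 mM EDTA. Bound and free ligand were separated by GF/B filtration and the filters counted. Mianserin defined non-specific binding. Five-point log titrations were fitted with a four-parameter curve to give IC50 and Ki.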

5-hydroxytryptamine receptor 2A, sequence (P28223 whole entry): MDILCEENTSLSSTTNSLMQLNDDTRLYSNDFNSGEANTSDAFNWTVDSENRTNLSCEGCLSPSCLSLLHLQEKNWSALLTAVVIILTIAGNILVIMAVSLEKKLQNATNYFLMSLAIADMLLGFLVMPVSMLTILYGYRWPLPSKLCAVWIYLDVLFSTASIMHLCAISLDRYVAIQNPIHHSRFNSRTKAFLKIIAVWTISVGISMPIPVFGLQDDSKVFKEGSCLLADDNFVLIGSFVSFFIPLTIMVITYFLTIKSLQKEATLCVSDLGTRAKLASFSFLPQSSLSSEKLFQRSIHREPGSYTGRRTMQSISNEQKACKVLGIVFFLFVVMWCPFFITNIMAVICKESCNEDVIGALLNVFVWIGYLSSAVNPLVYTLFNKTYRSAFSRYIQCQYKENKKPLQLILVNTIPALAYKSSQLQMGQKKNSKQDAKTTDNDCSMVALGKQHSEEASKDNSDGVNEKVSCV

Row | SMILES | pIC50
1 | CCN(CC)C1=NCCN=C(c2ccc(C)cc2)C1 [N,N-diethyl-7-p-tolyl-2,3-dihydro-1H-1,4-diazepin-5-amine] | < 6.00
2 | Cc1ccc(C2=NCCN=C(N3CCOCC3)C2)cc1 [5-morpholino-7-p-tolyl-2,3-dihydro-1H-1,4-diazepine] | < 6.00
3 | Cc1ccc(C2=NCCN=C(N3CCNCC3)C2)cc1 [5-(piperazin-1-yl)-7-p-tolyl-2,3-dihydro-1H-1,4-diazepine] | < 6.00

The next lines start with the values.

Row | pIC50 | SMILES
4 | 7.96 | Cc1ccc(C2=NCCN=C(NC(C)(C)C)C2)cc1 [N-tert-butyl-7-p-tolyl-2,3-dihydro-1H-1,4-diazepin-5-amine]
5 | < 6.00 | CCN(CC)C1=NCCN=C(c2ccccc2F)C1 [N,N-diethyl-7-(2-fluorophenyl)-2,3-dihydro-1H-1,4-diazepin-5-amine]
6 | 7.96 | CC(C)(C)NC1=NCCN=C(c2ccc(F)cc2F)C1 [N-tert-butyl-7-(2,4-difluorophenyl)-2,3-dihydro-1H-1,4-diazepin-5-amine]
